Positions count from the first letter of the chain named.
What was measured:
[1] = target: T1, Nonstructural protein 5A (Hepatitis C virus) (UniProt Q5L478); experiment: Inhibition of HCV GT2b NS5A assessed as suppression of replicon RNA level by real-time PCR analysis; conditions: Hepatitis C virus subtype 2b
T1 sequence (whole entry): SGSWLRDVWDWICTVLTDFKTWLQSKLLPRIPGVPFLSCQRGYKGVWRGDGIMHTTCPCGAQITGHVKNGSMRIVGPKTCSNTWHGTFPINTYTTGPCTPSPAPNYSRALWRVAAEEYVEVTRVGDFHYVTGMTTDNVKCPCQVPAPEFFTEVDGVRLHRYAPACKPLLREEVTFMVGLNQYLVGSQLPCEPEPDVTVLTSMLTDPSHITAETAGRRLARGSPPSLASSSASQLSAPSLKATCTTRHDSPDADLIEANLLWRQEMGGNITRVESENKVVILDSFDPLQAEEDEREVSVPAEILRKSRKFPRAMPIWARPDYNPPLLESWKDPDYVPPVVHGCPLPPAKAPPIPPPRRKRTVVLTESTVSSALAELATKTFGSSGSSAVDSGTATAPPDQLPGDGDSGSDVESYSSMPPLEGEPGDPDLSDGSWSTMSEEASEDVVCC
Outline: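 GT2b replicon, which carries the naturally occurring NS5A 31M resistance-associated variant; potency given as EC90 in nM.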

[2] = test system: T2, Nonstructural protein 5A (Hepatitis C virus), Q5L478 [Y93H]; experiment: Inhibition of HCV GT1a NS5A Y93H mutant assessed as suppression of replicon RNA level by real-time PCR analysis; conditions: Hepatitis C virus subtype 1a
T2 sequence (whole entry): T1 sequence (whole entry) with Y93H

[3] = Half life in Sprague-Dawley rat at 10 mg/kg, po or 2 mg/kg, iv; assay type: ADME, organism-based; conditions: in vivo
Outline: (§1)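 Male Sprague–Dawley rats got an IV dose of 2 mg/kg in 60% PEG200 and a PO dose of 10 mpk in 10% TWEEN. Reported values are PO AUC (µM h), PO Cmax (µM), T1/2 (h), clearance (ml/min/kg) and oral bioavailability F (%).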

[4] = Oral bioavailability in Sprague-Dawley rat at 10 mg/kg; assay type: ADME, organism-based; conditions: in vivo; outline: as §1
[5] = test system: Nonstructural protein 5A (Hepatitis C virus), Q5L478 [UNDEFINED MUTATION]; experiment: Inhibition of HCV GT1a NS5A L31V mutant assessed as suppression of replicon RNA level by real-time PCR analysis; conditions: Hepatitis C virus subtype 1a
[6] = target: T1, Nonstructural protein 5A (Hepatitis C virus); experiment: Inhibition of HCV GT3a NS5A assessed as suppression of replicon RNA level by real-time PCR analysis; conditions: Hepatitis C virus subtype 3a
[7] = Clearance in Sprague-Dawley rat at 10 mg/kg, po or 2 mg/kg, iv; assay type: ADME, organism-based; conditions: in vivo; outline: as §1
[8] = test system: Hepatitis C virus subtype 1a; experiment: Selectivity ratio of EC90 for HCV GT1a NS5A L31V mutant to EC90 for HCV GT1a NS5A
[9] = AUC in Sprague-Dawley rat at 10 mg/kg, po; assay type: ADME, organism-based; conditions: in vivo; outline: as §1
[10] = Cmax in Sprague-Dawley rat at 10 mg/kg, po; assay type: ADME, organism-based; parameters: dose 10 mg/kg, route oral; conditions: in vivo; outline: as §1
[11] = test system: Hepatitis C virus subtype 1a; experiment: Selectivity ratio of EC90 for HCV GT1a NS5A Y93H mutant to EC90 for HCV GT1a NS5A
[12] = target: T1, Nonstructural protein 5A (Hepatitis C virus); experiment: Inhibition of HCV GT1a NS5A assessed as suppression of replicon RNA level by real-time PCR analysis; conditions: Hepatitis C virus subtype 1a
[13] = Selectivity ratio of EC90 for HCV GT2b NS5A to EC90 for HCV GT1a NS5A
[14] = target: T1, Nonstructural protein 5A (Hepatitis C virus); experiment: Inhibition of HCV GT2a NS5A assessed as suppression of replicon RNA level by real-time PCR analysis; conditions: Hepatitis C virus subtype 2a
[15] = Cmax in Sprague-Dawley rat at 5 mg/kg, po; assay type: ADME, organism-based; parameters: dose 5 mg/kg, route oral; conditions: in vivo
Outline: (§2)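 Male Sprague–Dawley rats got IV dosing at 2 mg/kg in 60% PEG200 and PO dosing at 5 mpk in either 0.5% MC or 10% TWEEN, depending on compound. The readouts are PO AUC (µM h), PO Cmax (µM), T1/2 (h), Cl (ml/min/kg) and F (%).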

[16] = AUC in Sprague-Dawley rat at 5 mg/kg, po; assay type: ADME, organism-based; conditions: in vivo; outline: as §2
[17] = target: T1, Nonstructural protein 5A (Hepatitis C virus); experiment: Inhibition of HCV GT1b NS5A assessed as suppression of replicon RNA level by real-time PCR analysis; conditions: Hepatitis C virus subtype 1b
[18] = Clearance in Sprague-Dawley rat at 5 mg/kg, po or 2 mg/kg, iv; assay type: ADME, organism-based; conditions: in vivo; outline: as §2
[19] = Half life in Sprague-Dawley rat at 5 mg/kg, po or 2 mg/kg, iv; assay type: ADME, organism-based; conditions: in vivo; outline: as §2
[20] = Oral bioavailability in Sprague-Dawley rat at 5 mg/kg; assay type: ADME, organism-based; conditions: in vivo; outline: as §2
[21] = target: T1, Nonstructural protein 5A (Hepatitis C virus); experiment: Inhibition of HCV GT4a NS5A assessed as suppression of replicon RNA level by real-time PCR analysis; conditions: Hepatitis C virus subtype 4a

| Structure (SMILES) | EC90 [1] | EC90 [2] | EC90 [5] | EC90 [6] | EC90 [12] | EC90 [14] | EC90 [17] | EC90 [21] | further results |
| --- | --- | --- | --- | --- | --- | --- | --- | --- | --- |
| COC(=O)N[C@H](C(=O)N1CCC[C@H]1c1ncc(-c2cc(F)c3c(c2)OC(c2cc(Cl)cc(OC)c2)n2c-3cc3cc(-c4cnc([C@@H]5CCCN5C(=O)[C@@H](NC(=O)OC)C(C)C)[nH]4)ccc32)[nH]1)C(C)C (some centres not stated) | 0.7 nM | 3 nM | 0.1 nM | 0.1 nM | 10 pM |  |  |  | half-life [3]: 312 min; bioavailability [4]: 3%; clearance [7]: 8 mL/min/kg; Selectivity ratio [8]: 10; AUC [9]: 0.75 µM·h; Cmax [10]: 100 nM; Selectivity ratio [11]: 300; Selectivity ratio [13]: 70 |
| COC(=O)N[C@H](C(=O)N1CCC[C@H]1c1ncc(-c2cc(F)c3c(c2)O[C@@H](c2ccccc2)n2c-3cc3cc(-c4cnc([C@@H]5CCCN5C(=O)[C@@H](NC(=O)OC)C(C)C)[nH]4)ccc32)[nH]1)C(C)C | 18 nM | 34 nM | 0.4 nM | 0.4 nM | 5 pM | 0.15 nM | 3 pM | 0.04 nM | Cmax [15]: 330 nM; AUC ([16]; Sprague-Dawley, read-out: AUC): 2.8 µM·h; clearance [18]: 11 mL/min/kg; half-life [19]: 216 min; bioavailability [20]: 33% |
| COC(=O)N[C@H](C(=O)N1C[C@H](F)C[C@H]1c1ncc(-c2cc(F)c3c(c2)OC(c2ccccc2)n2c-3cc3cc(-c4cnc([C@@H]5C[C@@H](F)CN5C(=O)[C@@H](NC(=O)OC)C(C)C)[nH]4)ccc32)[nH]1)C(C)C (mixture of isomers) | 72 nM | 0.08 nM | 9 nM | 0.8 nM | 5 pM | 0.2 nM | 3 pM | 0.1 nM | Selectivity ratio [11]: 16 |
| COC(=O)N[C@H](C(=O)N1CCC[C@H]1c1ncc(-c2cc(F)c3c(c2)OC(c2cccc(OC)c2)n2c-3cc3cc(-c4cnc([C@@H]5CCCN5C(=O)[C@@H](NC(=O)OC)C(C)C)[nH]4)ccc32)[nH]1)C(C)C (some centres not stated) | 6 nM | 6 nM | 0.2 nM | 0.07 nM | 10 pM |  |  |  | half-life [3]: 354 min; bioavailability [4]: 12%; clearance [7]: 10 mL/min/kg; AUC [9]: 2.1 µM·h; Cmax [10]: 240 nM |
| COC(=O)N[C@H](C(=O)N1CCC[C@H]1c1ncc(-c2ccc3c(c2)OC(c2cccc(OC)c2)n2c-3cc3cc(-c4cnc([C@@H]5CCCN5C(=O)[C@@H](NC(=O)OC)C(C)C)[nH]4)ccc32)[nH]1)C(C)C (some centres not stated) | 2 nM | 8 nM | 0.2 nM | 0.1 nM | 5 pM |  |  |  | Cmax [15]: 100 nM; AUC [16]: 0.51 µM·h; half-life [19]: 258 min |
| COC(=O)N[C@H](C(=O)N1CCC[C@H]1c1ncc(-c2cc(F)c3c(c2)OC(c2ccccc2)n2c-3cc3cc(-c4cnc([C@@H]5C[C@@H](F)CN5C(=O)[C@@H](NC(=O)OC)C(C)C)[nH]4)ccc32)[nH]1)C(C)C (mixture of isomers) | 32 nM | 4 nM | 2 nM | 0.3 nM | 3 pM | 0.01 nM | 3 pM | 0.05 nM |  |
| COC(=O)N[C@H](C(=O)N1CCC[C@H]1c1ncc(-c2cc(F)c3c(c2)O[C@@H](c2ccccc2)n2c-3c(Cl)c3cc(-c4cnc([C@@H]5CCCN5C(=O)[C@@H](NC(=O)OC)C(C)C)[nH]4)ccc32)[nH]1)C(C)C | 42 nM | 51 nM | 0.4 nM | 2 nM | 20 pM | 0.03 nM | 6 pM | 0.04 nM |  |
| COC(=O)N[C@H](C(=O)N1CCC[C@H]1c1ncc(-c2ccc3c(c2)c(F)c2n3C(c3ccccc3)Oc3cc(-c4cnc([C@@H]5C[C@@H](F)CN5C(=O)[C@@H](NC(=O)OC)C(C)C)[nH]4)ccc3-2)[nH]1)C(C)C (some centres not stated) | 33 nM | 2 nM | 1 nM | 0.2 nM | 2 pM | 0.003 nM | 1 pM | 0.04 nM |  |
